Measured values reported in ChEMBL document CHEMBL4340510, “Design, synthesis, and biological evaluation of truncated deguelin derivatives as Hsp90 inhibitors” (Eur J Med Chem, 2019).
Calls of active or inactive are those of the source. The rule behind the calls is not given here.

Assays:
MCF7 [1] = experiment: Induction of apoptosis in human MCF7 cells assessed as condensation of chromosome at 0.5 to 4 uM after 36 hrs by hoechst 33258 staining-based fluorescence microscopy; format: functional, cell-based
Summary of the method: (§1)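 Approximately 5×10^4 cells per well are exposed to 0, 0.5, 1.0, 2.0 or 4.0 μM for 36 h. Cells are PBS-washed and fixed in 4% paraformaldehyde for 30 min. They are stained with 20 μg/ml Hoechst 33258 for 15 min at room temperature in the dark, and nuclear morphology is examined by fluorescence microscopy.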

[2] = biological target: T1, Heat shock protein HSP90 (Homo sapiens) (UniProt P07900+P08238); experiment: Inhibition of HSP90 in human MCF7 cells assessed as reduction in AKT expression at 4 uM by coimmunoprecipitation-based Western blot assay; format: cell-based
Summary of the method: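 Cells are treated with 4 μM. Anti-Hsp90 or anti-Akt antibodies are added to the supernatants, and immune complexes are pulled down with protein A agarose. Complexes are eluted by boiling in loading buffer and immunoblotted with anti-Hsp90 or anti-Akt antibodies.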

MCF7 [3] = experiment: Induction of apoptosis in human MCF7 cells assessed as peripherization of chromosome at 0.5 to 4 uM after 36 hrs by hoechst 33258 staining-based fluorescence microscopy; format: functional, cell-based; summary of the method: as §1
MCF7 [4] = experiment: Induction of apoptosis in human MCF7 cells assessed as increase in early apoptotic cells at 0.5 to 4 uM after 36 hrs by Annexin V-FITC/propidium iodide double staining-based flow cytometry relative to control; format: functional
Summary of the method: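 Cells (1×10^5/well) are cultured 24 h, then treated in triplicate for 36 h at 0.5, 1.0, 2.0 or 4.0 μM. Vehicle is 1‰ DMSO in complete medium. Cells are stained with FITC-Annexin V and PI for 15 min in the dark and analysed by flow cytometry. Mean±SD of three independent experiments.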

[5] = biological target: T1, Heat shock protein HSP90 (Homo sapiens); experiment: Inhibition of monoclonal antibody binding to HSP90 (unknown origin) by immunoprecipitation-based Western blot analysis; format: protein assay
[6] = biological target: T1, Heat shock protein HSP90 (Homo sapiens); experiment: Inhibition of HSP90 in human MCF7 cells assessed as down regulation of survivin expression after 48 hrs by Western blot analysis; format: cell-based
Summary of the method: (§2)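 Cells are treated 48 h and washed twice in ice-cold PBS. They are lysed on ice for 20 min and spun at 13,000 g, 4 °C. 20 μg protein is run on 8-12% SDS-PAGE and transferred to PVDF. Membranes are probed overnight at 4 °C with primary antibodies (Bcl-xL, cleaved caspase-3, mTOR/p-mTOR, MAPK/p-MAPK, Akt/p-Akt, HIF-1α, survivin; β-actin/GAPDH loading). HRP secondary and chemiluminescence detection follow.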

NCI-H1299 = experiment: Antiproliferative activity against human NCI-H1299 cells assessed as inhibition of cell growth at 0.1 uM after 72 hrs by MTT assay relative to control; format: functional; conditions: NCI-H1299, 72 h, read-out: GI
Summary of the method: (§3)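 Cells in RPMI 1640 are seeded at 4,000 cells/well and held 24 h at 37 °C, 5% CO2. Medium is replaced with compound-containing medium (DMSO ≤0.25%) for 72 h at 37 °C. MTT read-out by absorbance at 570 nm. Quadruplicate wells, repeated three times; values are means of three independent experiments.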

MCF7 [7] = experiment: Cell cycle arrest in human MCF7 cells assessed as accumulation at G1 phase at 2 uM after 48 hrs by propidium iodide staining-based flow cytometry (reference value: 60.61%); format: functional
Summary of the method: (§4)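 5×10^4 cells are seeded, incubated overnight, then treated 48 h. Cells are washed in cold PBS and fixed in 70% ethanol at −20 °C for 12 h. They are then stained with 100 µg/mL RNase plus 50 µg/mL PI in PBS, 37 °C for 30 min. DNA content is measured by flow cytometry.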

MCF7 [8] = experiment: Antiproliferative activity against human MCF7 cells after 72 hrs by MTT assay; format: functional, cell-based; conditions: MCF7, 72 h; summary of the method: as §3
MCF7 [9] = experiment: Antiinvasive activity in human MCF7 cells after 24 hrs by crystal violet dye-based transwell matrix penetration assay; format: functional, cell-based
Summary of the method: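 Matrigel-coated transwell invasion chambers, 1×10^4 cells seeded in the upper chamber, 37 °C for 24 h. Non-invaded cells are swabbed off. Invaded cells on the underside are fixed in 1% paraformaldehyde, stained with crystal violet and counted in ten random 200× fields per well. Result is the mean cells per field, from three independent experiments.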

MCF7 [10] = experiment: Cell cycle arrest in human MCF7 cells assessed as accumulation at G2 phase at 0.5 uM after 48 hrs by propidium iodide staining-based flow cytometry (reference value: 22.74%); format: functional; summary of the method: as §4
[11] = biological target: T1, Heat shock protein HSP90 (Homo sapiens); experiment: Inhibition of HSP90 in human MCF7 cells assessed as down regulation of HIF-1alpha expression after 48 hrs by Western blot analysis; format: cell-based; summary of the method: as §2
[12] = biological target: T1, Heat shock protein HSP90 (Homo sapiens); experiment: Inhibition of HSP90 in human MCF7 cells assessed as decrease in phosphorylation of mTOR after 48 hrs by Western blot analysis; format: cell-based; summary of the method: as §2
MCF7 [13] = experiment: Antiinvasive activity in human MCF7 cells assessed as number of invaded cells at 1 uM after 24 hrs by crystal violet dye-based transwell matrix penetration assay (reference value: 172.1 +/- 8.3); format: functional
MCF7 [14] = experiment: Cell cycle arrest in human MCF7 cells assessed as accumulation at S phase at 1 uM after 48 hrs by propidium iodide staining-based flow cytometry (reference value: 16.64%); format: functional; summary of the method: as §4
MCF7 [15] = experiment: Cell cycle arrest in human MCF7 cells assessed as increase in accumulation at S phase after 48 hrs by propidium iodide staining-based flow cytometry; format: functional; summary of the method: as §4
MCF7 [16] = experiment: Induction of apoptosis in human MCF7 cells assessed as increase in cleaved-caspase3 expression at 1 to 4 uM after 48 hrs by Western blot analysis; format: functional, cell-based; summary of the method: as §2
[17] = biological target: T1, Heat shock protein HSP90 (Homo sapiens); experiment: Inhibition of HSP90 in human MCF7 cells assessed as decrease in phosphorylation of AKT after 48 hrs by Western blot analysis; format: cell-based; summary of the method: as §2
[18] = biological target: T1, Heat shock protein HSP90 (Homo sapiens); experiment: Induction of HSP90-mediated AKT degradation in human MCF7 cells assessed as increase in ubiquitinated AKT expression at 4 uM by coimmunoprecipitation-based Western blot assay; format: cell-based

**Q.** `COc1cc(OC)c(OC)cc1CC(=O)c1ccc2c(c1OC)C=CC(C)(C)O2` was tested. Which Activity (MCF7 [1]) did it give?
**A.** Its Activity is “Active”.

**Q.** What about the inhibition [2] of the same compound?
**A.** Its inhibition is “Active”.

**Q.** And the Activity (MCF7 [3])?
**A.** The Activity was “Active”.

**Q.** And the Activity (MCF7 [4])?
**A.** The Activity was 13.6 - 71.8%.

**Q.** What about the inhibition [5] of the same compound?
**A.** Its inhibition is “Dose-dependent effect”.

**Q.** What about the inhibition [6] of the same compound?
**A.** The inhibition was “Dose-dependent effect”.

**Q.** What about the inhibition of growth at 0.1 µM (NCI-H1299) of the same compound?
**A.** Its inhibition of growth at 0.1 µM is 15.3%.

**Q.** And the Activity (MCF7 [7])?
**A.** The Activity was 46.21%.

**Q.** What about the IC50 (MCF7 [8]) of the same compound?
**A.** The IC50 was 2.51 µM.

**Q.** And the Activity (MCF7 [9])?
**A.** Its Activity is “Dose-dependent effect”.

**Q.** What about the Activity (MCF7 [10]) of the same compound?
**A.** The Activity was 19.51%.

**Q.** And the inhibition [11]?
**A.** The inhibition was “Dose-dependent effect”.

**Q.** What about the inhibition [12] of the same compound?
**A.** The inhibition was “Dose-dependent effect”.

**Q.** And the Activity (MCF7 [13])?
**A.** The Activity was 63.2.

**Q.** And the Activity (MCF7 [14])?
**A.** The Activity was 23.2%.

**Q.** And the Activity (MCF7 [15])?
**A.** Its Activity is “Dose-dependent effect”.

**Q.** And the Activity (MCF7 [16])?
**A.** Its Activity is “Active”.

**Q.** What about the inhibition [17] of the same compound?
**A.** Its inhibition is “Dose-dependent effect”.

**Q.** And the Activity [18]?
**A.** The Activity was “Active”.
